From ChEMBL document CHEMBL4627265, “Optimization of 8-oxoadenines with toll-like-receptor 7 and 8 activity” (Bioorg Med Chem Lett, 2020)
The source made the active and inactive calls. The calls are words filed in the database; no cut-off is given here.

Tests used:
Format in all cases: cell-based
Toll-like receptor 7 = target: T1, Toll-like receptor 7 (Homo sapiens, UniProt Q9NYK1); test: Agonist activity at human TLR7 expressed in HEK293 cells assessed as induction of NFKappaB activity after 24 hrs by SEAP reporter gene assay
T1 sequence (Q9NYK1 whole entry): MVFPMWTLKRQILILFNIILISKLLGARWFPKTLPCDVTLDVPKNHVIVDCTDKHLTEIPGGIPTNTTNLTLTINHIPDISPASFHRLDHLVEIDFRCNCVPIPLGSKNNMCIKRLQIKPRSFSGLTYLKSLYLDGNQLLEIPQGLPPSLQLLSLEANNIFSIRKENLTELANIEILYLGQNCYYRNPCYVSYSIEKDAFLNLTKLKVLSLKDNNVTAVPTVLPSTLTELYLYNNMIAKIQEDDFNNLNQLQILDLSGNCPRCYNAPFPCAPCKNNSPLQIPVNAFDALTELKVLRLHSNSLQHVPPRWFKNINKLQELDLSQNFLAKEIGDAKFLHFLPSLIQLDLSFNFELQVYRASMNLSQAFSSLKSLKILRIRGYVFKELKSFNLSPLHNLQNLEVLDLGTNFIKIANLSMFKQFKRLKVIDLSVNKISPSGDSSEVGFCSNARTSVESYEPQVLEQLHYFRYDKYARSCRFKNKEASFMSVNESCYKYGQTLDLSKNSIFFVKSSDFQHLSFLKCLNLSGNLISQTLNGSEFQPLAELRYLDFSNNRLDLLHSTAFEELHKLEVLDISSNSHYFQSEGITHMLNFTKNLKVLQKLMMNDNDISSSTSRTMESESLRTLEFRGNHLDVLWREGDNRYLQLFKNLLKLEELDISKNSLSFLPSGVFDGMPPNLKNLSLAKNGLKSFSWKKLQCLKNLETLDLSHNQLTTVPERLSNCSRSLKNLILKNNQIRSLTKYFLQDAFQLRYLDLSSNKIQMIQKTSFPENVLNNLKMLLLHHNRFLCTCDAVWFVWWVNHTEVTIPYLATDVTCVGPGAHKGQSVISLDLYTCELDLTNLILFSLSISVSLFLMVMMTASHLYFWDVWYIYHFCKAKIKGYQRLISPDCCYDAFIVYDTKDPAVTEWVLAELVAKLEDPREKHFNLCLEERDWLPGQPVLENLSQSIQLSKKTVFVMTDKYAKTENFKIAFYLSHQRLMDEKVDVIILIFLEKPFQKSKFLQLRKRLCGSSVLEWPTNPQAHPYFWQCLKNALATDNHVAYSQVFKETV
Outline: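 HEK293 cells stably transfected with hTLR7 or hTLR8 plus an NFκB-driven SEAP reporter, treated 24 h with compound over a μM range; SEAP secretion read out. EC50 as mean ± SD of three (TLR7) or four (TLR8) independent experiments.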

[1] = target: T2, Toll-like receptor 7 (Homo sapiens) (UniProt Q9NYK1); test: Agonist activity at TLR7 in human PBMC assessed as induction of plasmacytoid dendritic cell maturation by measuring increase in MHC-1 level at 0.1 uM after 6 hrs by flow cytometry relative to control
T2 sequence (whole entry): T1 sequence (Q9NYK1 whole entry)
Outline: (§1)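 hPBMCs stimulated 6 h at a single 0.1 μM dose; HLA-DR, MHC-I, CD80 and CD86 on mDCs and pDCs measured by flow cytometry, expressed as fold change versus unstimulated cells. Mean ± SD of three independent experiments in three different donors.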

[2] = target: T2, Toll-like receptor 7 (Homo sapiens); test: Agonist activity at TLR7 in human PBMC assessed as IFNalpha stimulation at 10 uM
Outline: (§2)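 IFNα secretion by hPBMCs across a μM dose range; MEC = lowest dose tested inducing cytokine, PC = dose giving highest level, PL = peak level at 10 μM. Data representative of one of three independent donors.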

[3] = target: T2, Toll-like receptor 7 (Homo sapiens); test: Agonist activity at TLR7 in human PBMC assessed as induction of plasmacytoid dendritic cell maturation by measuring increase in HLA-DR level at 0.1 uM after 6 hrs by flow cytometry relative to control; outline: as §1
[4] = target: T3, Toll-like receptor 8 (Homo sapiens) (UniProt Q9NR97); test: Agonist activity at TLR8 in human PBMC assessed as TNFalpha level at 10 uM
T3 sequence (whole entry): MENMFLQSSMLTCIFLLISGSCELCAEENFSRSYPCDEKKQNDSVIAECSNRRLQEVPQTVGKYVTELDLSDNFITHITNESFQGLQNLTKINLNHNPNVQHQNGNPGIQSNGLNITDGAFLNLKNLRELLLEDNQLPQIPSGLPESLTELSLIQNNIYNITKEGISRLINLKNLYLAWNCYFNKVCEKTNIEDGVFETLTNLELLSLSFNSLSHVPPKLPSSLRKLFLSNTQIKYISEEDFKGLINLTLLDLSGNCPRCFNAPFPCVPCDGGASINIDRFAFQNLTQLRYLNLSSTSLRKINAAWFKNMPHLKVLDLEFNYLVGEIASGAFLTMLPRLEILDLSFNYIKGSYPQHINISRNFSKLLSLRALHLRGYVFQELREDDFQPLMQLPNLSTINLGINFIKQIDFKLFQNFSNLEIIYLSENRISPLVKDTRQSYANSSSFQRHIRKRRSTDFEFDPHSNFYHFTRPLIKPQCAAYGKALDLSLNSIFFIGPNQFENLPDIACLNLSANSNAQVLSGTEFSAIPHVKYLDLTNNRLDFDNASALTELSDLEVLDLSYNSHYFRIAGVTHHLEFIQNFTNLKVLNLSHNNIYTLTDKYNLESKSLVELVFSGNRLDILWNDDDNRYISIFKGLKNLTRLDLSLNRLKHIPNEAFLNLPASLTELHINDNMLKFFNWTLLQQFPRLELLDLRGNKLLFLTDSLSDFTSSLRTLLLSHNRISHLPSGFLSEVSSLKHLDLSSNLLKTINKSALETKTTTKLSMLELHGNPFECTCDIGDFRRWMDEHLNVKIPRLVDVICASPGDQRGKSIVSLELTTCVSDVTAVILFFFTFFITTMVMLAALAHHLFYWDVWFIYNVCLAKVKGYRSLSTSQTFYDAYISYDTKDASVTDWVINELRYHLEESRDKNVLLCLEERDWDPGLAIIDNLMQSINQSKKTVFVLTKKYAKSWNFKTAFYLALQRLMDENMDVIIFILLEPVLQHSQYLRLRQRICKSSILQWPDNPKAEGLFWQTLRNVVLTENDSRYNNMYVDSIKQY
Outline: (§3)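 TNFα secretion by hPBMCs across a μM dose range; MEC = lowest dose tested inducing cytokine, PC = dose giving highest level, PL = peak level at 10 μM. Data representative of one of three independent donors.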

[5] = target: T3, Toll-like receptor 8 (Homo sapiens); test: Agonist activity at TLR8 in human PBMC assessed as induction of myeloid dendritic cell maturation by measuring HLA-DR level at 0.1 uM after 6 hrs by flow cytometry; outline: as §1
[6] = target: T3, Toll-like receptor 8 (Homo sapiens); test: Agonist activity at TLR8 in human PBMC assessed as TNFalpha level; outline: as §3
[7] = target: T2, Toll-like receptor 7 (Homo sapiens); test: Agonist activity at TLR7 in human PBMC assessed as induction of plasmacytoid dendritic cell maturation by measuring CD80 level at 0.1 uM after 6 hrs by flow cytometry; outline: as §1
[8] = target: T2, Toll-like receptor 7 (Homo sapiens); test: Agonist activity at TLR7 in human PBMC assessed as induction of plasmacytoid dendritic cell maturation by measuring increase in CD86 level at 0.1 uM after 6 hrs by flow cytometry relative to control; outline: as §1
[9] = target: TLR7 and TLR8 (Homo sapiens) (UniProt Q9NYK1+Q9NR97); test: Agonist activity at TLR7/TLR8 in human PBMC assessed as IFN alpha level; outline: as §2
[10] = target: T3, Toll-like receptor 8 (Homo sapiens); test: Agonist activity at TLR8 in human PBMC assessed as induction of myeloid dendritic cell maturation by measuring CD86 level at 0.1 uM after 6 hrs by flow cytometry; outline: as §1
[11] = target: T2, Toll-like receptor 7 (Homo sapiens); test: Agonist activity at TLR7 in human PBMC assessed as induction of plasmacytoid dendritic cell maturation by measuring CD86 level at 0.1 uM after 6 hrs by flow cytometry; outline: as §1
[12] = target: T4, Toll-like receptor 9 (Homo sapiens) (UniProt Q9NR96); test: Agonist activity at human TLR9 expressed in HEK293 cells by SEAP reporter gene assay
T4 sequence (whole entry): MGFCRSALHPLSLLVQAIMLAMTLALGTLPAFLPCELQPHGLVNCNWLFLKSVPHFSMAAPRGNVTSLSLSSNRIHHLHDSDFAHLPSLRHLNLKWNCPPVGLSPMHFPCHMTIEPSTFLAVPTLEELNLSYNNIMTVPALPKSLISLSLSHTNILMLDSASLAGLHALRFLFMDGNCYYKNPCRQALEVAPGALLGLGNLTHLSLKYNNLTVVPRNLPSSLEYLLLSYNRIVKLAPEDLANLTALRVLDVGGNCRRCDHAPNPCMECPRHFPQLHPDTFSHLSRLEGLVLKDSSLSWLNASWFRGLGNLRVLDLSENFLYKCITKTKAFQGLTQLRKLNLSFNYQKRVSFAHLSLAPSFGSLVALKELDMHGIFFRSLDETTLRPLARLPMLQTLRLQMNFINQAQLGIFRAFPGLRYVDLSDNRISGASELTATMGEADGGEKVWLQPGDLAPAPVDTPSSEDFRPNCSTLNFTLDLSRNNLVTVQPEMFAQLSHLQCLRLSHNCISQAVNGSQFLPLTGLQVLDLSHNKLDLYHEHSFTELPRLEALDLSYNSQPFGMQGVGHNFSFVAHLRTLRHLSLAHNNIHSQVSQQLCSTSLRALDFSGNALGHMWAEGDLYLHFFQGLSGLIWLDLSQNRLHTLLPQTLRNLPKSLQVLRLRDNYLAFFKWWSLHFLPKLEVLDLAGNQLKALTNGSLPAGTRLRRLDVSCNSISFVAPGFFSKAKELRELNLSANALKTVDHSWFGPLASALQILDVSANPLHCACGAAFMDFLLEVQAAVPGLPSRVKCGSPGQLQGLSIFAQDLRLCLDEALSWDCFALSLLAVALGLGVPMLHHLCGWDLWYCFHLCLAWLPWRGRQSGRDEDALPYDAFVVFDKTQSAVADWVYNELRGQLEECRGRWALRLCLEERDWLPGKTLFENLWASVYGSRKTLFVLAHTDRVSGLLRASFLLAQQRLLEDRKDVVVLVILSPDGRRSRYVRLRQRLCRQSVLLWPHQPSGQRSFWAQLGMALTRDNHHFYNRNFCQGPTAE

[13] = target: Toll-like receptor 3 (Homo sapiens) (UniProt O15455); test: Agonist activity at human TLR3 expressed in HEK293 cells by SEAP reporter gene assay
[14] = target: T3, Toll-like receptor 8 (Homo sapiens); test: Agonist activity at TLR8 in human PBMC assessed as induction of myeloid dendritic cell maturation by measuring increase in MHC-1 level at 0.1 uM after 6 hrs by flow cytometry relative to control; outline: as §1
[15] = target: T3, Toll-like receptor 8 (Homo sapiens); test: Agonist activity at TLR8 in human PBMC assessed as induction of myeloid dendritic cell maturation by measuring increase in CD86 level at 0.1 uM after 6 hrs by flow cytometry relative to control; outline: as §1

Sequence of Toll-like receptor 3 (Homo sapiens) (O15455 whole entry): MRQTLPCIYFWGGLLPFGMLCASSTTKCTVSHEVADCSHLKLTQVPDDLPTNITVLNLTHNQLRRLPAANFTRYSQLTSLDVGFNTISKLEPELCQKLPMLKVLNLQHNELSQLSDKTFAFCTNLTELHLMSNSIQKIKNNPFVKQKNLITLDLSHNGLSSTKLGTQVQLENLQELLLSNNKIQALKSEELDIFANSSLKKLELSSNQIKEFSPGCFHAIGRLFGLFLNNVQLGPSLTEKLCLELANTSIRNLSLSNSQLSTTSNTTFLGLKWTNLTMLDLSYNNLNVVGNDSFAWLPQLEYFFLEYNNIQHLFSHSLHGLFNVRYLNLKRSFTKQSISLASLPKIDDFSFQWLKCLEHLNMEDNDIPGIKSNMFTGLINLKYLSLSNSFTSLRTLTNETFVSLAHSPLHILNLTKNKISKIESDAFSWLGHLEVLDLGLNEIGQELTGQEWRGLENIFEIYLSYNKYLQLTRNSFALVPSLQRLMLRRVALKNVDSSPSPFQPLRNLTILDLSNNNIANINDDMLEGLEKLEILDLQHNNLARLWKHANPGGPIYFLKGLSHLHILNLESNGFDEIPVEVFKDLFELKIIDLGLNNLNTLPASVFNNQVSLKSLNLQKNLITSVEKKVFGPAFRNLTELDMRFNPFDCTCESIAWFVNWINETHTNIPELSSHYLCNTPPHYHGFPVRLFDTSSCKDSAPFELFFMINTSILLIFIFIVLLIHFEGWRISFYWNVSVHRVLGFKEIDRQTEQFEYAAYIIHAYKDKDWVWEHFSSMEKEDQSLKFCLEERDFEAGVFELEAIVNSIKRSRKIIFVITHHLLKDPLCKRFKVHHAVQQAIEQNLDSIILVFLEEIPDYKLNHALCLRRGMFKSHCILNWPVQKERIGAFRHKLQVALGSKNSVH

Compound	EC50 (Toll-like receptor 7)	fold change (FC) [1]	Activity [2]	fold change (FC) [3]	MEC [6]	fold change (FC) [8]	ECmax [9]	MEC [9]	also measured
CCCCOc1nc(N)c2[nH]c(=O)n(CC3CCN(CCO)CC3)c2n1	23.1 µM	1.5 to 1.7	4730 pg/mL	1.5 to 1.7	10 µM	1.7 to 2.3	0.4 µM	0.4 µM	Activity [4]: 2740 pg/mL; Activity [5]: inactive; Activity [7]: inactive; Activity [10]: inactive; Activity [11]: inactive
CCOCc1nc2c(N)nc3ccccc3c2n1CC(C)(C)O			1410 pg/mL		2 µM		10 µM	0.08 µM	fold change (FC) [14]: 1.4; fold change (FC) [15]: 1.9
CCCCNc1nc(N)c2[nH]c(=O)n(CC3CCNCC3)c2n1	40 µM		5980 pg/mL						

Continued, in another order:

EC50 (Toll-like receptor 7)	fold change (FC) [1]	Activity [2]	fold change (FC) [3]	MEC [6]	fold change (FC) [8]	ECmax [9]	MEC [9]	Compound	also measured
0.45 µM	1.7 to 2.3	4680 pg/mL	1.7 to 2.3					CCCCOc1nc(N)c2[nH]c(=O)n(CCCCCC3CCNCC3)c2n1	
19.8 µM	1.2 to 2.4	5900 pg/mL	1.2 to 2.4		1.4			CCCCOc1nc(N)c2[nH]c(=O)n(CC3CCNCC3)c2n1	Activity [12]: inactive; Activity [13]: inactive
6.71 µM		4420 pg/mL						CCC[C@H](C)Oc1nc(N)c2[nH]c(=O)n(CC3CCN(CCN)CC3)c2n1	
